Data from ChEMBL document CHEMBL4028864 (J Med Chem, 2017).
Activity calls are given as the source filed them. The rule behind the calls is not given here.

Key:
[1] = target: Inhibitor of nuclear factor kappa-B kinase subunit beta (Homo sapiens) (UniProt O14920); assay: Inhibition of wild type human IKKbeta (M1 to S756 residues) expressed in mammalian cells assessed as residual activity at 1 uM by KINOMEscan assay relative to control; assay type: cell-based
[2] = Cytotoxicity against human AC10 cells assessed as cell viability at 100 uM after 24 hrs by CellTiter-Glo assay relative to control; assay type: cell-based; settings: read-out: Activity
Summary of the method: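 AC10 human cardiomyocytes seeded at 5000 cells/well the day before treatment. Cells were exposed for 24 h at 37 °C to a range of 0.315–100 μM final (0.5% DMSO). Viability was read by CellTiter-Glo luminescence.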

[3] = target: Protein deacetylase HDAC6 (Homo sapiens) (UniProt Q9UBN7); assay: Inhibition of HDAC6 in human MOLM14 cells assessed as increase in acetylated tubulin level up to 3 uM after 16 hrs by immunoblotting analysis; assay type: cell-based
Summary of the method: (§1)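 KMS-12-BM and MOLM-14 cells were treated for 16 h and then lysed. Acetylated tubulin was detected by immunoblotting, and membranes were reprobed for total tubulin as loading control.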

cells [4] = assay type: functional, cell-based; settings: Homo sapiens, KHYG, 48 h
KG-1 = assay: cells; assay type: functional, cell-based; settings: Homo sapiens, KG-1, 48 h
[5] = target: Non-receptor tyrosine-protein kinase TYK2 (Homo sapiens, UniProt P29597); assay: Inhibition of human TYK2 using KKSRGDYMTMQIG as substrate in presence of [gamma-33P]-ATP
Summary of the method: (§2)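 Kinase inhibition was tested by radiometric "Hotspot" profiling at a contract laboratory with 10 μM ATP.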

MOLM-14 = assay: Induction of apoptosis in human MOLM14 cells assessed as increase in cleaved PARP level at 1 to 6 uM after 24 hrs by immunoblotting analysis; assay type: functional, cell-based
Summary of the method: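 KMS-12-BM and MOLM-14 cells were treated for 24 h and then lysed. Cleaved PARP was detected by immunoblotting.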

MCF7 = assay: cells; assay type: functional, cell-based; settings: Homo sapiens, MCF7, 72 h
[6] = target: Protein deacetylase HDAC6 (Homo sapiens) (UniProt Q9UBN7); assay: Inhibition of HDAC6 in human KMS-12-BM cells assessed as increase in acetylated tubulin level up to 6 uM after 16 hrs by immunoblotting analysis; assay type: cell-based; summary of the method: as §1
[7] = target: T1, Tyrosine-protein kinase JAK3 (Homo sapiens, UniProt P52333); assay: Inhibition of wild type human JAK3 (I781 to S1124 residues) expressed in mammalian cells assessed as residual activity at 1 uM by KINOMEscan assay relative to control; assay type: cell-based; settings: read-out: Activity
T1 sequence (P52333 whole entry): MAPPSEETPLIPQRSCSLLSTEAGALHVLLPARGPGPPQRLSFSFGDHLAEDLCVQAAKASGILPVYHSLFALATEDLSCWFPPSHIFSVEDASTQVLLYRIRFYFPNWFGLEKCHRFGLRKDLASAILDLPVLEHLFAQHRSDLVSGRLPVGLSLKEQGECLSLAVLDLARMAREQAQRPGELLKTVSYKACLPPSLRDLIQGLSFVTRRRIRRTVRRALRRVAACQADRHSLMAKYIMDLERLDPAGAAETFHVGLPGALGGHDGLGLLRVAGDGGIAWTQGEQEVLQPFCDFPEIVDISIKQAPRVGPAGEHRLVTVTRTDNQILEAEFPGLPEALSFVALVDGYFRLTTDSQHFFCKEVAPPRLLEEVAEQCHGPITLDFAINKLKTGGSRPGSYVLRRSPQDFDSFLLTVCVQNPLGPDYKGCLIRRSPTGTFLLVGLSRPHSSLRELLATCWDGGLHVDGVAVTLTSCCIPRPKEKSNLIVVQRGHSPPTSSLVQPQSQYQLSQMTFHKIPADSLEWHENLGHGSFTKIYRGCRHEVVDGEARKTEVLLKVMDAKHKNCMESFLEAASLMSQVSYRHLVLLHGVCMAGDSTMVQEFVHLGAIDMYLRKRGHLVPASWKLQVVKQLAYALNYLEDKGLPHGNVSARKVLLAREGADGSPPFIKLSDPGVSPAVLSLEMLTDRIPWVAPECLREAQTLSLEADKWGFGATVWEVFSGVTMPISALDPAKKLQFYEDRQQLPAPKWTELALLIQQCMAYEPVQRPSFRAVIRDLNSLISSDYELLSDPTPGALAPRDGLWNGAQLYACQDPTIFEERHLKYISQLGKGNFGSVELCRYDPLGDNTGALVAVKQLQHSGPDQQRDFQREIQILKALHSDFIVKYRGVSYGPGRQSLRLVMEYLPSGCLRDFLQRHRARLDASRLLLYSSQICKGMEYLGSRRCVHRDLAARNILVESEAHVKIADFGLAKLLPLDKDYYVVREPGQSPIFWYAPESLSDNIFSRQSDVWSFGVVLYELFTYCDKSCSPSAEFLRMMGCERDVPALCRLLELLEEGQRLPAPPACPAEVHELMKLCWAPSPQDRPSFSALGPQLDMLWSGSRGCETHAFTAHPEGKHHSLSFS

[8] = target: T1, Tyrosine-protein kinase JAK3; assay: Inhibition of human JAK3 using GEEEEYFELVKKKK as substrate in presence of [gamma-33P]-ATP; summary of the method: as §2
MV4-11 = assay: cells; assay type: functional, cell-based; settings: Homo sapiens, MV4-11, 48 h
[9] = target: Tyrosine-protein kinase JAK2 (Homo sapiens, UniProt O60674); assay: Binding affinity to N-terminal His tagged human recombinant JAK2 (1014 to 1132 residues) expressed in Escherichia coli after 60 to 90 mins by LC/MS analysis; settings: read-out: Kd(app)
[10] = target: NUAK family SNF1-like kinase 2 (Homo sapiens) (UniProt Q9H093); assay: Inhibition of wild type human SNARK (P22 to A333 residues) expressed in mammalian cells assessed as residual activity at 1 uM by KINOMEscan assay relative to control; assay type: cell-based
cells [11] = assay type: ADME, cell-based; settings: Homo sapiens, AC10, 24 h
[12] = target: Histone deacetylase 3/Nuclear receptor corepressor 2 (HDAC3/NCoR2) (Homo sapiens, UniProt O15379); assay: Inhibition of human recombinant HDAC3 (1 to 428 residues)/N-terminal GST-tagged NCOR2 (395 to 489 residues) expressed in Baculovirus infected insect cells in presence of ATP
Summary of the method: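 HDAC enzyme inhibition was run by a contract laboratory.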

[13] = target: Rho-associated protein kinase 2 (Homo sapiens) (UniProt O75116); assay: Inhibition of wild type human ROCK2 (M1 to T431 residues) expressed in mammalian cells assessed as residual activity at 1 uM by KINOMEscan assay relative to control; assay type: cell-based
OPM-2 = assay: Antiproliferative activity against human OPM2 cells after 48 hrs by CellTiter-Glo luminescent assay; assay type: functional, cell-based; settings: OPM-2, 48 h
HL-60 = assay: Antiproliferative activity against human HL60 cells; assay type: functional, cell-based
[14] = Half life in rat liver microsome preincubated for 5 mins followed by NADPH addition by LC-MS/MS analysis; assay type: ADME; settings: liver microsomes

Protein deacetylase HDAC6 (Homo sapiens), sequence (Q9UBN7 whole entry, the tested form may be a part): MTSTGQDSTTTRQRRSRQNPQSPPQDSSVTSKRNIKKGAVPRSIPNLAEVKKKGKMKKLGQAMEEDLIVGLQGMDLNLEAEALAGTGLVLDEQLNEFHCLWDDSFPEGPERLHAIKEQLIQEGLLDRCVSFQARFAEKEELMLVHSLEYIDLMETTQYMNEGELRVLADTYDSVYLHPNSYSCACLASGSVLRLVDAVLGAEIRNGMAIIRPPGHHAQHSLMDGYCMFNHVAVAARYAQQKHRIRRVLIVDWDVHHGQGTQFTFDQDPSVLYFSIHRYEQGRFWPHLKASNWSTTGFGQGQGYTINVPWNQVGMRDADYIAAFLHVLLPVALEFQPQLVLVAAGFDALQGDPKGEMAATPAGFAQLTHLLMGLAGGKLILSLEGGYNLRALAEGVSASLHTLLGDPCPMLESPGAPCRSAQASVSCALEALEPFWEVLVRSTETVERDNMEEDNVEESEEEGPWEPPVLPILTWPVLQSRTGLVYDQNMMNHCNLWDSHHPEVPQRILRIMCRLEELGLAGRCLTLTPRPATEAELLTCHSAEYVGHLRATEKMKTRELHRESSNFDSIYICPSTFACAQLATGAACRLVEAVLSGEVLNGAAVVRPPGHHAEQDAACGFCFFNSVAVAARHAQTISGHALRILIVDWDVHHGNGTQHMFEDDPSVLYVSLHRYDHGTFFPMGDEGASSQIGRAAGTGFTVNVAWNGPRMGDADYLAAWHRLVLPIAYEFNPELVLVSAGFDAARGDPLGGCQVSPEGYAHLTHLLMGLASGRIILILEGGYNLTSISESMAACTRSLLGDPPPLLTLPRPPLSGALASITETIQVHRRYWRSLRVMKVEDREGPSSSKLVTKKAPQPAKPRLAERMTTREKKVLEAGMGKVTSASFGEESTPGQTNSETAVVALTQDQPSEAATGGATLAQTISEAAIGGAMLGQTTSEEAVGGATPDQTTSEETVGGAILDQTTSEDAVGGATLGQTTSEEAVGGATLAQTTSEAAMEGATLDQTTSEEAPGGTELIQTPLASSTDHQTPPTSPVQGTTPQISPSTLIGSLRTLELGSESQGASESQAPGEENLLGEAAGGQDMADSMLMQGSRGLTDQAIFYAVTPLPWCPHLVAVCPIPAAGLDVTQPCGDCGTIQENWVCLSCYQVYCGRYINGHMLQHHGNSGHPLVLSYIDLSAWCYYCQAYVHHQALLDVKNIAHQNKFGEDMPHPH
NUAK family SNF1-like kinase 2 (Homo sapiens), sequence (Q9H093 whole entry, the tested form may be a part): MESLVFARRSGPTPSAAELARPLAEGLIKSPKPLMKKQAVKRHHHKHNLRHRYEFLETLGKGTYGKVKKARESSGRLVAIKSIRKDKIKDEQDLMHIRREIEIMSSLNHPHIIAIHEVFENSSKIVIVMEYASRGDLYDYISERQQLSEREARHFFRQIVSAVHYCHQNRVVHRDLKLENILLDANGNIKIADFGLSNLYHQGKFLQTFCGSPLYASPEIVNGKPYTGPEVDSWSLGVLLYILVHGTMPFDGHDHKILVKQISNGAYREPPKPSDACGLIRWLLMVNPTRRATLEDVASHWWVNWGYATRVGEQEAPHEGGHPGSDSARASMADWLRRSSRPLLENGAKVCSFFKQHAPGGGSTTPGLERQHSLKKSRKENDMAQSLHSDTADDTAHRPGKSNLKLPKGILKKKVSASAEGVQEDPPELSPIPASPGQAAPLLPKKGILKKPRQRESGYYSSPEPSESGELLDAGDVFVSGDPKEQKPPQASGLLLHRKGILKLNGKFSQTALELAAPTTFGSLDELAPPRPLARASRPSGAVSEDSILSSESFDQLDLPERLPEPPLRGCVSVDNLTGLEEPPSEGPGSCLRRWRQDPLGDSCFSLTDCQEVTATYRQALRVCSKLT
Rho-associated protein kinase 2 (Homo sapiens), sequence (O75116 whole entry, looked up, the tested form may be a part): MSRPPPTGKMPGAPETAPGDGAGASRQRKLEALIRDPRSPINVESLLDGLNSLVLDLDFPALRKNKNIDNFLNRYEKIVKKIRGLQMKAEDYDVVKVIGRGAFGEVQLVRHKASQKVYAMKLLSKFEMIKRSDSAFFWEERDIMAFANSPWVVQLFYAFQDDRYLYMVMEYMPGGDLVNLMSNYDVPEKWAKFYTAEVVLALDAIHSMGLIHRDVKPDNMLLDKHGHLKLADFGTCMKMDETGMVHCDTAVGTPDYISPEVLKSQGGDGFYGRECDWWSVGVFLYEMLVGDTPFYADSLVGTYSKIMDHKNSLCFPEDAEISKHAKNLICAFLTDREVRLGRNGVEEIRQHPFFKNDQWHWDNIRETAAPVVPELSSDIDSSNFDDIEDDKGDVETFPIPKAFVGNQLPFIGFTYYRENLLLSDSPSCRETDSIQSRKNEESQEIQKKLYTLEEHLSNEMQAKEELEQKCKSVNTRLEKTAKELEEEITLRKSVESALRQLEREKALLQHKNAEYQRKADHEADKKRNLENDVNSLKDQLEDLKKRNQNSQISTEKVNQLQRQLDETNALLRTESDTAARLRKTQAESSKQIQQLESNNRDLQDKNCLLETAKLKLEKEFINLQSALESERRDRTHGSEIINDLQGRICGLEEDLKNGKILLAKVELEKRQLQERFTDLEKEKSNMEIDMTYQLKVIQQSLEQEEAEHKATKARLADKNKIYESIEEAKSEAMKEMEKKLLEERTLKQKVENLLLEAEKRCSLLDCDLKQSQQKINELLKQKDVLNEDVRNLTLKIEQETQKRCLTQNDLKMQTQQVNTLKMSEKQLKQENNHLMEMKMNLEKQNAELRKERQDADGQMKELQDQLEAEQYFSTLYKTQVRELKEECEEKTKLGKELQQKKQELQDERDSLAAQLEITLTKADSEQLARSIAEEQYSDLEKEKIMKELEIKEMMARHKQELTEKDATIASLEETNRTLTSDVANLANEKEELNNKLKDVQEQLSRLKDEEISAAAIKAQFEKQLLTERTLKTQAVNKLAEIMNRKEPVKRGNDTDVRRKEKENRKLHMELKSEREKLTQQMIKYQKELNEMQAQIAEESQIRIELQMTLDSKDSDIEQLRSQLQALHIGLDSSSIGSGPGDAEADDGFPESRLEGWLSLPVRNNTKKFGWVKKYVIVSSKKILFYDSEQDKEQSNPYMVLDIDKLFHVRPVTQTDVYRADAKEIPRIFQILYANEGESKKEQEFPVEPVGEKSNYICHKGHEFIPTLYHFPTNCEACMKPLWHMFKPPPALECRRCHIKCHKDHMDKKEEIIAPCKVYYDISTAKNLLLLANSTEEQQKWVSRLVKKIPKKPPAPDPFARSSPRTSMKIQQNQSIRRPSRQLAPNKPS
Inhibitor of nuclear factor kappa-B kinase subunit beta (Homo sapiens), sequence (O14920 whole entry, the tested form may be a part): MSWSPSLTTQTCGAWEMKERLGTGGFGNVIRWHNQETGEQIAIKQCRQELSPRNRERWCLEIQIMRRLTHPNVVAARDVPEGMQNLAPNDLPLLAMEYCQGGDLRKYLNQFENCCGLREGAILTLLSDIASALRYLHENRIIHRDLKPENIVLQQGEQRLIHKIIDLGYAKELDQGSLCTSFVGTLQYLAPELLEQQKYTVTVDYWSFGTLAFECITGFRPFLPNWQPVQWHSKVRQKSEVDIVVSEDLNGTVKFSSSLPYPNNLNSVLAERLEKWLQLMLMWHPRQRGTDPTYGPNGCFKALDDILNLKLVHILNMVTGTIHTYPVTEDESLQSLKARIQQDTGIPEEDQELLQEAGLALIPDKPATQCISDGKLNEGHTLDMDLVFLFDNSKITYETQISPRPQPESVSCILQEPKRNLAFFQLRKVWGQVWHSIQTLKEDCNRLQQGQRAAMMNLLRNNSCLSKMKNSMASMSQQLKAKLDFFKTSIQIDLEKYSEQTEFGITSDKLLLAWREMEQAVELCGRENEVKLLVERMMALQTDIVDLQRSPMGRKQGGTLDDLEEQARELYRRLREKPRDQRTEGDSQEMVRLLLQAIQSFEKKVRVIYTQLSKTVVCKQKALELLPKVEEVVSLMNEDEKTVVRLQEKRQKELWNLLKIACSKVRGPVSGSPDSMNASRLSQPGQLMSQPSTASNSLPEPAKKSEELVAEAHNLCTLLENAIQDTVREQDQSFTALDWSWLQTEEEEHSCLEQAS
Tyrosine-protein kinase JAK2, sequence (O60674 whole entry, the tested form may be a part): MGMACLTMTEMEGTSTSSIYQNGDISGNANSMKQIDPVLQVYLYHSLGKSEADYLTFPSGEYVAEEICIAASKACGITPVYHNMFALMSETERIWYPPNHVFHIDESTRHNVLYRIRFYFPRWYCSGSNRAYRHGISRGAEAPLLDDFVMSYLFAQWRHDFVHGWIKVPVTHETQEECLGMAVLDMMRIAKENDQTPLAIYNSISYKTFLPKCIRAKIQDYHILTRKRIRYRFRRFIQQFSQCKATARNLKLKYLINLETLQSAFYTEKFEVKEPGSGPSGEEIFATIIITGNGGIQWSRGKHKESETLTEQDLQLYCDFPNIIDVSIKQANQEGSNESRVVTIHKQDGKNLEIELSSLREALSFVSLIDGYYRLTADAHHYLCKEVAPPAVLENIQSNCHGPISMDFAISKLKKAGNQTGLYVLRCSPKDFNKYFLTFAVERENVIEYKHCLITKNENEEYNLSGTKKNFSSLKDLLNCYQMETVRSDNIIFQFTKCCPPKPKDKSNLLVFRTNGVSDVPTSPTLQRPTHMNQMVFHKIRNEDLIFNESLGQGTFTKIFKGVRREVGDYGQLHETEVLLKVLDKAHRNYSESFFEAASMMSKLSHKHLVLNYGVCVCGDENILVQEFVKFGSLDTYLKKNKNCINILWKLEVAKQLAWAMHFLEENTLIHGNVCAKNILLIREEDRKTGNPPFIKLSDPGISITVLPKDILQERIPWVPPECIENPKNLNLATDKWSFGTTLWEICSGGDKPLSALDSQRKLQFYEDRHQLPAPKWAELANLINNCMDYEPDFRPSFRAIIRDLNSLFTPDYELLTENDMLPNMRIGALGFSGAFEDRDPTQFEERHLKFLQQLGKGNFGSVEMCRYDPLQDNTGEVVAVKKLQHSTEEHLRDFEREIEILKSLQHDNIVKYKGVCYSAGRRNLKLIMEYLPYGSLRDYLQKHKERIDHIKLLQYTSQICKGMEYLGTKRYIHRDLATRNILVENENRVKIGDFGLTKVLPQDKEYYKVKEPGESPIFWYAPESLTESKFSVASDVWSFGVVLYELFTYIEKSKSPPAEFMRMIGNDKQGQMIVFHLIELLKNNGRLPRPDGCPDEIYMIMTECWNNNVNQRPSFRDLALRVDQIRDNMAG

Activity [1]: 30% | inhibition [3]: Active | IC50 (cells [4]): 570 nM | IC50 (KG-1): 150 nM | IC50 [5]: 188 nM | IC50 (MCF7): 840 nM | inhibition [6]: Active | activity at 1 µM [7]: 0.75% | IC50 [8]: 569 nM | IC50 (MV4-11): 460 nM | Kd [9]: 5000 nM | Activity [10]: 7.5% | IC50 (cells [11]): > 100000 nM | IC50 [12]: 3.9 nM | Activity [13]: 29% | IC50 (HL-60): 7360 nM | half-life [14]: > 3.33 h
Structure (SMILES): O=C(CCCCCCn1cc(-c2ncnc3[nH]ccc23)cn1)NO
viability at 24 h, 100 µM [2]: 56% | Activity (MOLM-14): Dose-dependent effect | IC50 (OPM-2): 2160 nM
